Data published in ChEMBL document CHEMBL2311499, “Synthesis, antiproliferative activity and tubulin targeting effect of acridinone and dioxophenothiazine derivatives” (Eur J Med Chem, 2013).
Values belong to the compound of their own block, whether it stands above or below them. Calls of active or inactive are those of the source. No cut-off for these calls is given here.

Tests used:
HT-29 [1] = assay: Cell cycle arrest in human HT-29 cells assessed as accumulation at sub-G1 phase at 0.5 uM after 24 hrs flow cytometry; type: functional
Outline: (§1)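 Flow cytometry: 2.5–4 × 10⁵ cells were seeded in 6-well plates, grown 24 h, then treated for 24 h. Floating and adherent cells were pooled and fixed in cold 70% ethanol for 24 h. Results are reported as the percentage of cells in sub-G1, G1, S and G2 phases.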

CAL-33 [2] = assay: Cell cycle arrest in human CAL33 cells assessed as accumulation at S phase at 0.5 uM after 24 hrs flow cytometry; type: functional; outline: as §1
CAL-33 [3] = assay: Cell cycle arrest in human CAL33 cells assessed as accumulation at sub-G1 phase at 0.5 uM after 24 hrs flow cytometry; type: functional; outline: as §1
HT-29 [4] = assay: Cell cycle arrest in human HT-29 cells assessed as accumulation at S phase at 0.5 uM after 24 hrs flow cytometry; type: functional; outline: as §1
HT-29 [5] = assay: Cell cycle arrest in human HT-29 cells assessed as accumulation at G2 phase at 0.5 uM after 24 hrs flow cytometry; type: functional; outline: as §1
CAL-33 [6] = assay: Cell cycle arrest in human CAL33 cells assessed as accumulation at G2 phase at 0.5 uM after 24 hrs flow cytometry; type: functional; outline: as §1
CAL-33 [7] = assay: Cell cycle arrest in human CAL33 cells assessed as accumulation at G1 phase at 0.5 uM after 24 hrs flow cytometry; type: functional; outline: as §1
HT-29 [8] = assay: Cell cycle arrest in human HT-29 cells assessed as accumulation at G1 phase at 0.5 uM after 24 hrs flow cytometry; type: functional; outline: as §1
[9] = Inhibition of bovine tubulin polymerization after 1 hr; set-up: species or system Bos taurus
HT-29 [10] = assay: Antiproliferative activity against human HT-29 cells after 72 hrs by MTT assay; type: functional, cell-based; conditions: HT-29, 72 h
Outline: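 HT29 cells were seeded at (1.6–1.8) × 10⁴ per well in medium with 10% FBS, serum-starved after 72 h, and treated the following day for 72 h. Viability was read by MTT (4 mg/mL, 4 h, 37 °C, 5% CO₂) with SDS/HCl solubilisation and absorbance at 570 nm. IC50 is the concentration giving 50% inhibition of proliferation relative to untreated controls.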

DU-145 = assay: Antiproliferative activity against human DU145 cells after 72 hrs by MTT assay; type: functional, cell-based; conditions: DU-145, 72 h
Outline: (§2)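 MTT viability readout. Cells were seeded at (1.6–1.8) × 10⁴ per well in medium with 10% FBS. After 72 h they were serum-deprived, then treated next day with a range of concentrations. MTT (4 mg/mL) was added for 4 h at 37 °C, 5% CO₂, followed by SDS/HCl lysis and absorbance at 570 nm. IC50 is the concentration giving 50% inhibition of proliferation relative to untreated controls.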

PC-3 = assay: Antiproliferative activity against human PC3 cells after 72 hrs by MTT assay; type: functional, cell-based; conditions: PC-3, 72 h; outline: as §2
HT-29 [11] = assay: Cell cycle arrest in human HT-29 cells assessed as accumulation at sub-G1 phase at 5 uM after 24 hrs flow cytometry; type: functional; outline: as §1
HL-60 [12] = assay: Cell cycle arrest in human HL60 cells assessed as accumulation at sub-G1 phase at 0.5 uM after 24 hrs flow cytometry; type: functional; outline: as §1
HL-60 [13] = assay: Cell cycle arrest in human HL60 cells assessed as accumulation at G2 phase at 5 uM after 24 hrs flow cytometry; type: functional; outline: as §1
HL-60 [14] = assay: Cell cycle arrest in human HL60 cells assessed as accumulation at S phase at 5 uM after 24 hrs flow cytometry; type: functional; outline: as §1
HL-60 [15] = assay: Cell cycle arrest in human HL60 cells assessed as accumulation at sub-G1 phase at 5 uM after 24 hrs flow cytometry; type: functional; outline: as §1
HL-60 [16] = assay: Cell cycle arrest in human HL60 cells assessed as accumulation at S phase at 0.5 uM after 24 hrs flow cytometry; type: functional; outline: as §1
CAL-33 [17] = assay: Antiproliferative activity against human CAL33 cells after 72 hrs by MTT assay; type: functional, cell-based; conditions: CAL-33, 72 h; outline: as §2
HL-60 [18] = assay: Cell cycle arrest in human HL60 cells assessed as accumulation at G2 phase at 0.5 uM after 24 hrs flow cytometry; type: functional; outline: as §1
HL-60 [19] = assay: Antiproliferative activity against human HL60 cells after 72 hrs by MTT assay; type: functional, cell-based; conditions: HL-60, 72 h; outline: as §2
CAL-33 [20] = assay: Cell cycle arrest in human CAL33 cells assessed as accumulation at G1 phase at 5 uM after 24 hrs flow cytometry; type: functional; outline: as §1
HL-60 [21] = assay: Cell cycle arrest in human HL60 cells assessed as accumulation at G1 phase at 5 uM after 24 hrs flow cytometry; type: functional; outline: as §1
CAL-33 [22] = assay: Cell cycle arrest in human CAL33 cells assessed as accumulation at S phase at 5 uM after 24 hrs flow cytometry; type: functional; outline: as §1
HT-29 [23] = assay: Cell cycle arrest in human HT-29 cells assessed as accumulation at G1 phase at 5 uM after 24 hrs flow cytometry; type: functional; outline: as §1
HT-29 [24] = assay: Cell cycle arrest in human HT-29 cells assessed as accumulation at S phase at 5 uM after 24 hrs flow cytometry; type: functional; outline: as §1
HL-60 [25] = assay: Cell cycle arrest in human HL60 cells assessed as accumulation at G1 phase at 0.5 uM after 24 hrs flow cytometry; type: functional; outline: as §1
HT-29 [26] = assay: Cell cycle arrest in human HT-29 cells assessed as accumulation at G2 phase at 5 uM after 24 hrs flow cytometry; type: functional; outline: as §1
[27] = target: DNA topoisomerase 2-alpha (Homo sapiens) (UniProt P11388); assay: Inhibition of human topoisomerase 2-mediated supercoiled plasmid DNA cleavage at 50 uM after 30 min by agarose gel electrophoresis
CAL-33 [28] = assay: Cell cycle arrest in human CAL33 cells assessed as accumulation at G2 phase at 5 uM after 24 hrs flow cytometry; type: functional; outline: as §1
CAL-33 [29] = assay: Cell cycle arrest in human CAL33 cells assessed as accumulation at sub-G1 phase at 5 uM after 24 hrs flow cytometry; type: functional; outline: as §1
CAL-33 [30] = assay: Cell cycle arrest in human CAL33 cells assessed as accumulation at G2 phase at 0.5 uM after 24 hrs flow cytometry

Sequence of DNA topoisomerase 2-alpha (Homo sapiens) (P11388 whole entry): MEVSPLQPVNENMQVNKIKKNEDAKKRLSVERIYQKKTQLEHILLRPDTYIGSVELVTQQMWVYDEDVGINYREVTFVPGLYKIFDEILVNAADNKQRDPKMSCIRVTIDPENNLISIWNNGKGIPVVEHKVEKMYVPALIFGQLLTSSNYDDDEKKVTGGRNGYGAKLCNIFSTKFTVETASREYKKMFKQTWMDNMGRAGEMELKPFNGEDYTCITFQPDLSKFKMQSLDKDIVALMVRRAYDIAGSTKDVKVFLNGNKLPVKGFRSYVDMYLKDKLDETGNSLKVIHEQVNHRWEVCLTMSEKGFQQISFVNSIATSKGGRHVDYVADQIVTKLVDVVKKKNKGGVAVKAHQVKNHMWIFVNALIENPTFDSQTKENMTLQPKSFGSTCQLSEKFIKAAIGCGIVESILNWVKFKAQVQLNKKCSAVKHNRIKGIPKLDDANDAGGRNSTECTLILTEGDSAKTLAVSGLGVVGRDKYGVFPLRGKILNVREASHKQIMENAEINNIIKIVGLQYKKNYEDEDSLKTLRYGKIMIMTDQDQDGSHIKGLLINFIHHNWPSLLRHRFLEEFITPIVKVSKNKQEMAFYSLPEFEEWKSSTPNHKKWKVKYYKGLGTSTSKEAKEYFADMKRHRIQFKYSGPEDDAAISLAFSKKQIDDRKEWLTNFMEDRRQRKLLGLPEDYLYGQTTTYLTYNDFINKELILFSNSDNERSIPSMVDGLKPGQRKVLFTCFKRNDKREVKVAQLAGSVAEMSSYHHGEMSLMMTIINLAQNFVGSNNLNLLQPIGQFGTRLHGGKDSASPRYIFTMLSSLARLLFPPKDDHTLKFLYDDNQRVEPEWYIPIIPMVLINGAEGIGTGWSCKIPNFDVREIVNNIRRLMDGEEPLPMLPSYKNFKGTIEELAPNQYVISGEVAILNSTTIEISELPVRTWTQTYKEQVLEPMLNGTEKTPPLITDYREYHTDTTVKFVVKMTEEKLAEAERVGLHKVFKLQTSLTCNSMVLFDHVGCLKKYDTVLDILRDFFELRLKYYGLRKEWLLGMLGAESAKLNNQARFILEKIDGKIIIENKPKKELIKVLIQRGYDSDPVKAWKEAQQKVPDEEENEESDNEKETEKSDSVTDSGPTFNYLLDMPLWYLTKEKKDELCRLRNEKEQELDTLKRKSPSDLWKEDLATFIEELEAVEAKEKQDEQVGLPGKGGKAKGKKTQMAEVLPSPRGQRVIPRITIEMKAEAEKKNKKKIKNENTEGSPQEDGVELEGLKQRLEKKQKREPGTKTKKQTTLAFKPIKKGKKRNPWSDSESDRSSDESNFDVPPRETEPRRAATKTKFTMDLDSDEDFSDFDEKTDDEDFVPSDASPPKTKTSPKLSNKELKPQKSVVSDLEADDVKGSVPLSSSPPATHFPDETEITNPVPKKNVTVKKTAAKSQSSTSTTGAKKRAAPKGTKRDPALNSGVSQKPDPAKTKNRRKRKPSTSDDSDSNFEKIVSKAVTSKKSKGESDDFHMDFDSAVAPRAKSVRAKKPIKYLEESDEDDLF

Compound: CCC1=C[C@@H]2CN(C1)Cc1c([nH]c3ccccc13)[C@@](C(=O)OC)(c1cc3c(cc1OC)N(C)[C@H]1[C@@](O)(C(=O)OC)[C@H](OC(C)=O)[C@]4(CC)C=CCN5CC[C@]31[C@@H]54)C2 [VINORELBINE]
- Activity (HT-29 [1]): 1.39%
- Activity (CAL-33 [2]): 17.62%
- Activity (CAL-33 [3]): 24.44%
- Activity (HT-29 [4]): 3.41%
- Activity (HT-29 [5]): 72.85%
- Activity (CAL-33 [6]): 72.8%
- Activity (CAL-33 [7]): 9.96%
- Activity (HT-29 [8]): 21.42%

Compound: CC(=O)O[C@@]12CO[C@@H]1C[C@H](O)[C@@]1(C)C(=O)[C@H](O)C3=C(C)[C@@H](OC(=O)[C@H](O)[C@@H](NC(=O)OC(C)(C)C)c4ccccc4)C[C@@](O)([C@@H](OC(=O)c4ccccc4)[C@H]21)C3(C)C.O.O.O [DOCETAXEL]
- Activity (HT-29 [1]): 0.86%
- Activity (CAL-33 [2]): 15.41%
- Activity (CAL-33 [3]): 17.11%
- Activity (HT-29 [4]): 2.76%
- Activity (HT-29 [5]): 88.24%
- Activity (CAL-33 [6]): 88.2%
- Activity (CAL-33 [7]): 4.99%
- Activity (HT-29 [8]): 7.85%

- IC50 [9]: 2400 nM
- IC50 (HT-29 [10]): 24 nM
- IC50 (DU-145): 17 nM
- IC50 (PC-3): 475 nM
Compound: COc1ccc(CCN2C=CC=C3C2=Nc2ccccc2OS3(=O)=O)cc1

- IC50 [9]: > 10000 nM
- IC50 (HT-29 [10]): > 100000 nM
Compound: COc1cc(CCc2cccc3c2Nc2ccccc2S3(=O)=O)cc(OC)c1OC

- IC50 [9]: > 10000 nM
- IC50 (HT-29 [10]): > 50000 nM
Compound: COc1ccc(CCc2cccc3c2Nc2ccccc2S3(=O)=O)cc1OC

- IC50 [9]: > 10000 nM
- IC50 (HT-29 [10]): 51 nM
- IC50 (HL-60 [19]): 100 nM
- IC50 (DU-145): 50 nM
- IC50 (PC-3): 750 nM
- inhibition [27]: Active
Compound: COc1ccc(CCc2cccc3c(=O)c4ccccc4[nH]c23)cc1
- Activity (HT-29 [1]): 0.65%
- Activity (HT-29 [11]): 0.83%
- Activity (HL-60 [12]): 37.16%
- Activity (HL-60 [13]): 15.2%
- Activity (HL-60 [14]): 26.55%
- Activity (HL-60 [15]): 34.34%
- Activity (CAL-33 [2]): 28.46%
- Activity (HL-60 [16]): 18.5%
- IC50 (CAL-33 [17]): 37 nM
- Activity (HL-60 [18]): 19.58%
- Activity (CAL-33 [20]): 8.35%
- Activity (CAL-33 [3]): 9.84%
- Activity (HL-60 [21]): 24.4%
- Activity (HT-29 [4]): 2.75%
- Activity (CAL-33 [22]): 33.12%
- Activity (HT-29 [23]): 21.11%
- Activity (HT-29 [24]): 4.6%
- Activity (HT-29 [5]): 81.81%
- Activity (HL-60 [25]): 25.15%
- Activity (HT-29 [26]): 73.1%
- Activity (CAL-33 [6]): 57.42%
- Activity (CAL-33 [28]): 35.16%
- Activity (CAL-33 [29]): 22.73%
- Activity (CAL-33 [7]): 4%
- Activity (HT-29 [8]): 14.55%

- IC50 [9]: 1250 nM
- IC50 (HT-29 [10]): 7200 nM
Compound: COc1ccc(CCc2cccc3c2Nc2ccccc2S3(=O)=O)cc1O

- IC50 [9]: 510 nM
- IC50 (HT-29 [10]): 12000 nM
Compound: COc1ccc(CCc2cccc3c(=O)c4ccccc4[nH]c23)cc1O

- IC50 [9]: 2200 nM
- IC50 (HT-29 [10]): 210 nM
Compound: COc1ccc(S(=O)(=O)Nc2cccnc2Nc2ccc(O)cc2)cc1 [ABT-751]

- IC50 [9]: > 10000 nM
- IC50 (HT-29 [10]): > 100000 nM
Compound: O=S1(=O)c2ccccc2Nc2c(CCc3ccc(O)c(O)c3)cccc21

Compound: CC[C@]1(O)C[C@H]2CN(CCc3c([nH]c4ccccc34)[C@@](C(=O)OC)(c3cc4c(cc3OC)N(C=O)[C@H]3[C@@](O)(C(=O)OC)[C@H](OC(C)=O)[C@]5(CC)C=CCN6CC[C@]43[C@@H]65)C2)C1 [VINCRISTINE]
- Activity (HT-29 [1]): 5.97%
- Activity (CAL-33 [2]): 17.13%
- Activity (CAL-33 [3]): 20.5%
- Activity (HT-29 [4]): 4.65%
- Activity (HT-29 [5]): 72.53%
- Activity (CAL-33 [6]): 72.5%
- Activity (CAL-33 [7]): 14.29%
- Activity (HT-29 [8]): 16.43%

- IC50 [9]: > 10000 nM
- IC50 (HT-29 [10]): > 100000 nM
- IC50 (HL-60 [19]): > 50000 nM
- IC50 (DU-145): > 100000 nM
- IC50 (PC-3): > 100000 nM
- inhibition [27]: Active
Compound: COc1cc(CCc2cccc3c(=O)c4ccccc4[nH]c23)cc(OC)c1OC
- IC50 (CAL-33 [17]): > 100000 nM

- IC50 [9]: > 10000 nM
- IC50 (HT-29 [10]): 870 nM
- IC50 (HL-60 [19]): 1650 nM
- IC50 (DU-145): 810 nM
- IC50 (PC-3): > 50000 nM
- inhibition [27]: Active
Compound: COc1ccc(CCc2cccc3c2Nc2ccccc2S3(=O)=O)cc1
- Activity (HT-29 [1]): 1.63%
- Activity (HT-29 [11]): 0.47%
- Activity (HL-60 [12]): 8.22%
- Activity (CAL-33 [30]): 15.95%
- Activity (HL-60 [13]): 14.77%
- Activity (HL-60 [14]): 24.77%
- Activity (HL-60 [15]): 34.12%
- Activity (HL-60 [16]): 21.83%
- IC50 (CAL-33 [17]): 627 nM
- Activity (HL-60 [18]): 12.4%
- Activity (HL-60 [21]): 26.83%
- Activity (HT-29 [4]): 8.63%
- Activity (HT-29 [23]): 8.63%
- Activity (HT-29 [24]): 2.46%
- Activity (HL-60 [25]): 57.66%
- Activity (HT-29 [26]): 87.92%
- Activity (HT-29 [8]): 73.56%

- IC50 [9]: > 10000 nM
- IC50 (HT-29 [10]): > 50000 nM
Compound: COc1ccc(CCc2cccc3c(=O)c4ccccc4[nH]c23)cc1OC

- IC50 [9]: > 10000 nM
- IC50 (HT-29 [10]): > 50000 nM
Compound: O=c1c2ccccc2[nH]c2c(CCc3ccc(O)c(O)c3)cccc12
